Experimental data published in ChEMBL document CHEMBL2406966, “Structure and Property Based Design of Pyrazolo[1,5-a]pyrimidine Inhibitors of CK2 Kinase with Activity in Vivo” (ACS Med Chem Lett, 2013).
≈ marks a conversion by molar mass, not a printed value. Calls of active or inactive are those of the source. The calls are words filed in the database; no cut-off is given here.

Tests used:
[1] = Antitumor activity against human DLD2 cells xenografted in mouse assessed as tumor growth inhibition at 5 mg/kg, po bid after 14 days relative to control; format: functional; details: DLD2, 336 h, read-out: TGI
[2] = Antitumor activity against human DLD2 cells xenografted in mouse assessed as tumor growth inhibition at 10 mg/kg, po qd after 14 days relative to control; format: functional; details: DLD2, 336 h, read-out: TGI
Mus musculus [3] = assay: In vivo inhibition of CK2 in human DLD2 cells xenografted in mouse assessed as inhibition of AKT phosphorylation at Ser129 at 10 mg/kg, po measured up to 24 hrs by ELISA; format: functional, organism-based; set-up: dose 10 mg/kg
Procedure, shortened: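 DLD-1 AKT1-overexpressing xenograft mice received a single oral dose of 10 mg/kg. pAKT S129 in tumour cell lysates was quantified by ELISA over time and plotted against plasma drug concentration.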

Mus musculus [4] = assay: In vivo inhibition of CK2 in human DLD2 cells xenografted in mouse assessed as inhibition of AKT phosphorylation at Ser129 at 10 mg/kg, po measured at 24 hrs by Western blot analysis; format: functional, organism-based; set-up: dose 10 mg/kg
Procedure, shortened: (§1)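 Mice bearing DLD-1 xenografts overexpressing AKT1 received a single oral dose (10 or 12.5 mg/kg). Tumour cell lysates were taken at 3, 8 and 24 h post-dose and probed for pAKT S129 by Western blot.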

Mus musculus [5] = assay: In vivo inhibition of CK2 in human DLD2 cells xenografted in mouse assessed as inhibition of AKT phosphorylation at Ser129 at 10 mg/kg, po measured at 3 to 8 hrs by Western blot analysis; format: functional, organism-based; set-up: dose 10 mg/kg; procedure, shortened: as §1
[6] = target: Cyclin-dependent kinase 2 (Homo sapiens, UniProt P24941); assay: Inhibition of CDK2 (unknown origin)
[7] = target: Glycogen synthase kinase-3 beta (Homo sapiens, UniProt P49841); assay: Inhibition of GSK3beta (unknown origin)
[8] = target: T1, Dual specificity tyrosine-phosphorylation-regulated kinase 3 (Homo sapiens, UniProt O43781); assay: Inhibition of Dyrk-3 (unknown origin)
T1 sequence (O43781 whole entry): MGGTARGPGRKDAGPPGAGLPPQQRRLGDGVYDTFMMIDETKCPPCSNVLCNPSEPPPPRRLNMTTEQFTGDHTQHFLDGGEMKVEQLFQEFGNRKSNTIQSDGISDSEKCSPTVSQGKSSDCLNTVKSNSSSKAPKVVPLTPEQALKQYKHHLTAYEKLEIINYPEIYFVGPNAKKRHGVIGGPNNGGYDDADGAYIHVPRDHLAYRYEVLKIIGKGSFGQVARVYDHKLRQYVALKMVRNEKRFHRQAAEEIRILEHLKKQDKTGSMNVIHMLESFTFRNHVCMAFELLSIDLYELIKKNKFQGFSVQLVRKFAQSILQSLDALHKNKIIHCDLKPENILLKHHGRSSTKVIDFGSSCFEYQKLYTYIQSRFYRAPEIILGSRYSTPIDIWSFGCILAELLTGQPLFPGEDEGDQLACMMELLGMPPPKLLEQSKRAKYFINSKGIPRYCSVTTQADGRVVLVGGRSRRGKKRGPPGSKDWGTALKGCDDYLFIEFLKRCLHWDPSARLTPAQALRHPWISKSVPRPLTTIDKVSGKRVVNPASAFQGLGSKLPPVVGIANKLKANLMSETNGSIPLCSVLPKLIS

[9] = target: Serine/threonine-protein kinase pim-3 (Homo sapiens, UniProt Q86V86); assay: Inhibition of PIM3 (unknown origin)
[10] = target: Homeodomain-interacting protein kinase 2 (Homo sapiens, UniProt Q9H2X6); assay: Inhibition of Hipk-2 (unknown origin)
[11] = target: Death-associated protein kinase 2 (Homo sapiens) (UniProt Q9UIK4); assay: Inhibition of Dapk-2 (unknown origin) assessed as residual activity at 0.1 uM/L relative to control
Procedure, shortened: (§2)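 KINOMEscan competition binding panel measuring displacement of an immobilized, active-site-directed ligand. Test concentration was 0.1 μM/L. Read-out was residual activity as % of DMSO control.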

[12] = target: Death-associated protein kinase 3 (Homo sapiens) (UniProt O43293); assay: Inhibition of Dapk-3 (unknown origin) assessed as residual activity at 0.1 uM/L relative to control
Procedure, shortened: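 Kinome-wide competition binding panel: measures the compound's ability to compete with an immobilized, active-site-directed ligand for kinase binding. Inhibitor tested at 0.1 μM/L. Read-out is residual activity as a percentage of the DMSO control.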

[13] = target: Death-associated protein kinase 1 (Homo sapiens) (UniProt P53355); assay: Inhibition of Dapk-1 (unknown origin) assessed as residual activity at 0.1 uM/L relative to control; procedure, shortened: as §2
[14] = target: Homeodomain-interacting protein kinase 3 (Homo sapiens) (UniProt Q9H422); assay: Inhibition of Hipk-3 (unknown origin) assessed as residual activity at 0.1 uM/L relative to control; procedure, shortened: as §2
[15] = target: Homeodomain-interacting protein kinase 1 (Homo sapiens) (UniProt Q86Z02); assay: Inhibition of Hipk-1 (unknown origin) assessed as residual activity at 0.1 uM/L relative to control; procedure, shortened: as §2
[16] = target: Dual specificity tyrosine-phosphorylation-regulated kinase 1A (Homo sapiens) (UniProt Q13627); assay: Inhibition of Dyrk-1 (unknown origin) assessed as residual activity at 0.1 uM/L relative to control; procedure, shortened: as §2
[17] = target: T2, Dual specificity tyrosine-phosphorylation-regulated kinase 2 (Homo sapiens) (UniProt Q92630); assay: Inhibition of Dyrk-2 (unknown origin) assessed as residual activity at 0.1 uM/L relative to control; procedure, shortened: as §2
T2 sequence (whole entry): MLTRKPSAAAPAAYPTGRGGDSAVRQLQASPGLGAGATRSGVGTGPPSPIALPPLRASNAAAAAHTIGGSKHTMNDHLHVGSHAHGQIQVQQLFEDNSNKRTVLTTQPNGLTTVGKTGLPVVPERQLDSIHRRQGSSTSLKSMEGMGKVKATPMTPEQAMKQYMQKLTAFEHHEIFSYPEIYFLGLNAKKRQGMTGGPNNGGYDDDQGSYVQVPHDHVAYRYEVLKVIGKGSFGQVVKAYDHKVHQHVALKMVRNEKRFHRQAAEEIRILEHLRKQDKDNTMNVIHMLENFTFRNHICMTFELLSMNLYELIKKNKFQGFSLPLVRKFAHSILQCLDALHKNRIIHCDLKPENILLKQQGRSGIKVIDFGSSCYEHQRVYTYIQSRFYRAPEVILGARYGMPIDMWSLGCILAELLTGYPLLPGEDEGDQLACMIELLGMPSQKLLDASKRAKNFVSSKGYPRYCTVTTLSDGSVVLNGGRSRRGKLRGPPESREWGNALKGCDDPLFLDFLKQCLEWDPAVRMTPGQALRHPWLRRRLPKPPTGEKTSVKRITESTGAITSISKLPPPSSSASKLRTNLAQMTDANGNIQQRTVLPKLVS

[18] = Plasma half life in rat at 10 mg/kg, po; format: ADME, organism-based; set-up: dose 10 mg/kg, route oral
Procedure, shortened: (§3)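 Rats were given a single oral dose of 10 mg/kg. Plasma pharmacokinetics yielded bioavailability (F, %), half-life (h) and clearance (mL/min/kg).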

[19] = Intrinsic clearance in rat liver microsomes; format: ADME, Microsome; details: read-out: CLH
Procedure, shortened: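 Incubation with rat liver microsomes; intrinsic clearance reported in μL/min/mg.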

[20] = Fraction unbound in human plasma at 10 uM by equilibrium dialysis method; format: ADME, cell-free
[21] = Aqueous solubility of the compound in phosphate buffer at pH 7.4 after 24 hrs; format: physicochemical
HCT-116 = assay: Growth inhibition of human HCT116 cells after 72 hrs by Alamar blue assay; format: functional; details: HCT-116, 72 h
physchem = details: octanol/water, pH 7.4
MDR1 [22] = assay: Efflux ratio of apparent permeability across apical to basolateral side in porcine LLC cells expressing MDR1; format: ADME, cell-based, Sus scrofa; details: pig, LLC-PK1
Procedure, shortened: (§4)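 MDR1-expressing LLCK cell monolayers. Apical-to-basolateral apparent permeability (Papp) measured in cm/s; efflux ratio also determined.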

MDR1 [23] = assay: Apparent permeability across apical to basolateral side in porcine LLC cells expressing MDR1; format: ADME, cell-based, Sus scrofa; details: pig, LLC-PK1; procedure, shortened: as §4
[24] = Cmax in po dosed rat; format: ADME, organism-based; set-up: route oral; details: in vivo
[25] = target: Casein kinase II subunit alpha (Homo sapiens, UniProt P68400); assay: Inhibition of N-terminal His6X-tagged recombinant human full length casein kinase-2alpha expressed in SF21 cells using BODIPY-FL-RRRDDDSDDD-CONH2 as substrate preincubated for 20 mins measured after 90 mins by mobility shift assay
[26] = Clearance in rat at 10 mg/kg, po; format: ADME, organism-based; set-up: dose 10 mg/kg, route oral; details: in vivo; procedure, shortened: as §3
[27] = Oral bioavailability in rat at 10 mg/kg; format: ADME, organism-based; details: in vivo; procedure, shortened: as §3
[28] = target: Voltage-gated inwardly rectifying potassium channel KCNH2 (Homo sapiens, UniProt Q12809); assay: Binding affinity to human ERG expressed in CHO cells by IonWorks assay
cells = details: Homo sapiens, HCT-116
[29] = Inhibition of casein kinase-2 (unknown origin); set-up: species or system Homo sapiens
Procedure, shortened: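 Recombinant human full-length CK2α phosphorylating a synthetic peptide substrate, run at Km ATP concentration.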

Casein kinase II subunit alpha, sequence (P68400 whole entry): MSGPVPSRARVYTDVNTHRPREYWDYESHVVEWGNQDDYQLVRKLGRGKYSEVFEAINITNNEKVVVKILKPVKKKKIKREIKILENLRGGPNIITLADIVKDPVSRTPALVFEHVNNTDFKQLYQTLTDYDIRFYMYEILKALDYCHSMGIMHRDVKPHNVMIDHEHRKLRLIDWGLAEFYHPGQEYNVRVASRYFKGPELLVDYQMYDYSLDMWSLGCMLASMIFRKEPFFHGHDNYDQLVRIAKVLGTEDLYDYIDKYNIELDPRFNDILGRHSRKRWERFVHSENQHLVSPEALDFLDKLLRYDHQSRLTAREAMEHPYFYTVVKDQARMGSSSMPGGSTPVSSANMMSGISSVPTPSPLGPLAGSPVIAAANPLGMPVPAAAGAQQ
Death-associated protein kinase 2 (Homo sapiens), sequence (Q9UIK4 whole entry, looked up): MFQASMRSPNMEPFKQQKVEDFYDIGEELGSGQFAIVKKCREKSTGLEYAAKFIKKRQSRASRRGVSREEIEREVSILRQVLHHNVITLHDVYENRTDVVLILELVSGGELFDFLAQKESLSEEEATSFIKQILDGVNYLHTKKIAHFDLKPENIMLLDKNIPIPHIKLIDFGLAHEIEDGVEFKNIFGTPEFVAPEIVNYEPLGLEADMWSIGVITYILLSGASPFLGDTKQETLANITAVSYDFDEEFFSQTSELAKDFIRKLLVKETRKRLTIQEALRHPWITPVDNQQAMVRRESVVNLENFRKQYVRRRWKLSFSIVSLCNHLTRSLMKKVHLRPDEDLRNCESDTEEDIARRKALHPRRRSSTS
Homeodomain-interacting protein kinase 3 (Homo sapiens), sequence (Q9H422 whole entry, looked up): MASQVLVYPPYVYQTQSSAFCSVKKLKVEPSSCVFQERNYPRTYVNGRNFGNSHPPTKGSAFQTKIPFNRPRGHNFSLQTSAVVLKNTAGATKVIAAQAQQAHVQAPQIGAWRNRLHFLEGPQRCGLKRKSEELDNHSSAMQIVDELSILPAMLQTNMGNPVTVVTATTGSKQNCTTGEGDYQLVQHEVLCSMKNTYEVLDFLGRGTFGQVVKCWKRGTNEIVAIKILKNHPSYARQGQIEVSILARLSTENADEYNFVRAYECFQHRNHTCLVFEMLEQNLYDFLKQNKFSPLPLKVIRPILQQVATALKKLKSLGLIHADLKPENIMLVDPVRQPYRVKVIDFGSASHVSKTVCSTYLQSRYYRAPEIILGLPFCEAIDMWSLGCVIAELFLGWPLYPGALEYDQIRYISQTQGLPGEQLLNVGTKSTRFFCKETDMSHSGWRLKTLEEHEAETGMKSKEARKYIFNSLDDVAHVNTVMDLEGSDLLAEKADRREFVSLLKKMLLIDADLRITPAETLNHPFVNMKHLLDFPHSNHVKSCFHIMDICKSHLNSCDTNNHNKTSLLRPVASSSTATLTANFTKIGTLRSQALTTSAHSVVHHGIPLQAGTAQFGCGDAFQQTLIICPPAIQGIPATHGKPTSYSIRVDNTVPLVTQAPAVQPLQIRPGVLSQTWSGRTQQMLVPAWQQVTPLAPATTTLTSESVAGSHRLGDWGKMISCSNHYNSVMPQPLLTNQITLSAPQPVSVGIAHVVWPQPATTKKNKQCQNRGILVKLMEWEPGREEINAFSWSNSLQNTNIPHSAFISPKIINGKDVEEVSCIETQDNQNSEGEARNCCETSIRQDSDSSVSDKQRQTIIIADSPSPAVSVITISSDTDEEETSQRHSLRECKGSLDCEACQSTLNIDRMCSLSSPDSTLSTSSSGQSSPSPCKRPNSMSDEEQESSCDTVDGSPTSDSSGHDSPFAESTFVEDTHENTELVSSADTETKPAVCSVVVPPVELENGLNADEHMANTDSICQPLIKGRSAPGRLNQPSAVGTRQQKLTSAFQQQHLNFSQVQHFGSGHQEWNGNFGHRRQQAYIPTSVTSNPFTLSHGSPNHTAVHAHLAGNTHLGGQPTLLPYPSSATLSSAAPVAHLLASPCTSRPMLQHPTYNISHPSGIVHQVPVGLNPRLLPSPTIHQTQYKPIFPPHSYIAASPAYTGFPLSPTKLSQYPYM
Voltage-gated inwardly rectifying potassium channel KCNH2, sequence (Q12809 whole entry): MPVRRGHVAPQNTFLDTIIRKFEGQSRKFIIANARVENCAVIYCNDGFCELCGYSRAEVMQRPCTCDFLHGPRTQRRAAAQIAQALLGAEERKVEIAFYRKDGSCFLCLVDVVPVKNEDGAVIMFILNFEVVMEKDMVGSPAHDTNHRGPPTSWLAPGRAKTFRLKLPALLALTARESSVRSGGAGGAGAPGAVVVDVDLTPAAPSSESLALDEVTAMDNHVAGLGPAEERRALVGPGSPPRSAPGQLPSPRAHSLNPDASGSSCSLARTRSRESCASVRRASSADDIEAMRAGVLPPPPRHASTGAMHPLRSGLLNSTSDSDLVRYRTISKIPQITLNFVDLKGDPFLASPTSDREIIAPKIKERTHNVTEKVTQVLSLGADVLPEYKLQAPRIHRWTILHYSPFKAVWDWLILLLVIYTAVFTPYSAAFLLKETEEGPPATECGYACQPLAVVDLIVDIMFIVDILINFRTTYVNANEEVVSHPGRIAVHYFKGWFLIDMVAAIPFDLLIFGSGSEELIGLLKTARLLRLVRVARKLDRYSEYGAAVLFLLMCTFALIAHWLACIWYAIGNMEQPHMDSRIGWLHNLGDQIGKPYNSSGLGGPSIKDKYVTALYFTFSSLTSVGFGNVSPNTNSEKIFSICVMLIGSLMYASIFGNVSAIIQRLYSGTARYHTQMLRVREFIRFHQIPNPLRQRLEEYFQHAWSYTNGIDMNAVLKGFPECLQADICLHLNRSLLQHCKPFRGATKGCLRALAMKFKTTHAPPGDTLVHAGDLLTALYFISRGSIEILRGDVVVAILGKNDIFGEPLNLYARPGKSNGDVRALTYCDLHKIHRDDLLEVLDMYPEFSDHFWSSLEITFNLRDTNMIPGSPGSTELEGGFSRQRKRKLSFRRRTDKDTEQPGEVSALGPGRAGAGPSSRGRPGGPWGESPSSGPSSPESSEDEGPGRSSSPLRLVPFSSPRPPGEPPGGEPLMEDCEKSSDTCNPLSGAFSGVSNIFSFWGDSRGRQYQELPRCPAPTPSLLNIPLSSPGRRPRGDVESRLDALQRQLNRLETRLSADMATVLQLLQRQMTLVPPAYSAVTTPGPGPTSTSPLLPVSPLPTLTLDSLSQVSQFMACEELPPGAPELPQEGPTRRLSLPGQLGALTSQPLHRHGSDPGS
Glycogen synthase kinase-3 beta, sequence (P49841 whole entry): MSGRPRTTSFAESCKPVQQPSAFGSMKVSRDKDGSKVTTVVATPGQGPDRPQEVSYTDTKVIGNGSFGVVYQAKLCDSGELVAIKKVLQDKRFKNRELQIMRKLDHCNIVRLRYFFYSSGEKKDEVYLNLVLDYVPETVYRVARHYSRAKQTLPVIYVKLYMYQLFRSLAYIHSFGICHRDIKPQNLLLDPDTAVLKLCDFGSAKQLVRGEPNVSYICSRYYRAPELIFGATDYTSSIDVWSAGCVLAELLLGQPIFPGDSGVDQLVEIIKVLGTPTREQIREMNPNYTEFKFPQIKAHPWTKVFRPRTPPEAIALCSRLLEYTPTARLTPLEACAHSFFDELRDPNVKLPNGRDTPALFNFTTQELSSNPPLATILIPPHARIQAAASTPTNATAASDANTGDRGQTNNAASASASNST
Death-associated protein kinase 3 (Homo sapiens), sequence (O43293 whole entry, looked up): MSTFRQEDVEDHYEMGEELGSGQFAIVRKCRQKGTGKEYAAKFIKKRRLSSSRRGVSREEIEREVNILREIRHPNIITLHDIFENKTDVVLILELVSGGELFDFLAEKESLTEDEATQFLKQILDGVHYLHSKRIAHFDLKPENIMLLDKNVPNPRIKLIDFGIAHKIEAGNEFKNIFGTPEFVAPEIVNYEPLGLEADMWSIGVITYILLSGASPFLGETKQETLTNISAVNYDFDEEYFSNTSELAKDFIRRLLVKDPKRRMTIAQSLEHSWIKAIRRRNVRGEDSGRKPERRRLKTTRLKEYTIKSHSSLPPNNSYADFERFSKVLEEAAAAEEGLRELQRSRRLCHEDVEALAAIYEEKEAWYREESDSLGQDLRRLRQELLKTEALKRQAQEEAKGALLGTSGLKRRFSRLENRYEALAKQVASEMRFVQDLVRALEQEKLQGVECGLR

CC(=O)Nc1cc(Nc2cc(NC3CC3)n3ncc(C#N)c3n2)ccc1C
inhibition in vivo at 5 mg/kg [1]: 37%
inhibition in vivo at 10 mg/kg [2]: 28%
inhibition (Mus musculus [3]): Active
inhibition (Mus musculus [4]): inactive
inhibition (Mus musculus [5]): Active
IC50 [6]: 7200 nM
IC50 [7]: 2600 nM
IC50 [8]: 70 nM
IC50 [9]: 150 nM
IC50 [10]: 40 nM
Activity [11]: 43%
Activity [12]: 22%
Activity [13]: 21%
Activity [14]: 39%
Activity [15]: 38%
Activity [16]: 43%
Activity [17]: 18%
half-life [18]: 2.6 h
microsomal CLint [19]: 15 µL/min/mg
fraction unbound at 10 µM [20]: 0.08
solubility at 24 h [21]: 8 µM (≈ 2.89 µg/mL)
GI50 (HCT-116): 81 nM
logD at 5 h (physchem): 2.4

CC(=O)Nc1cc(Nc2cc(Nc3ccn(CCN4CCCC4)n3)n3ncc(C#N)c3n2)ccc1C
efflux ratio (MDR1 [22]): 100
Papp A→B (MDR1 [23]): 0.2 ×10⁻⁶ cm/s
Cmax [24]: < 100 nM
microsomal CLint [19]: 65 µL/min/mg
solubility at 24 h [21]: 3 µM (≈ 1.45 µg/mL)
GI50 (HCT-116): 100 nM
IC50 [25]: < 3 nM
logD at 5 h (physchem): 2.5

CC(=O)Nc1cc(Nc2cc(NC3COC3)n3ncc(C#N)c3n2)ccc1C1CC1
CL/F [26]: 23 mL/min/kg
bioavailability [27]: 47%
half-life [18]: 1.4 h
microsomal CLint [19]: < 4 µL/min/mg
IC50 [28]: > 33000 nM
fraction unbound at 10 µM [20]: 0.2
solubility at 24 h [21]: 11 µM (≈ 4.44 µg/mL)
GI50 (HCT-116): 59 nM
IC50 [25]: < 3 nM
IC50 (cells): 6 nM
logD at 5 h (physchem): 2.2

CC(=O)Nc1cc(Nc2cc(NC3CC3)n3nccc3n2)ccc1C
IC50 [29]: 270 nM
IC50 (cells): > 3300 nM
